Assay outcomes: PubChem BioAssay, The Scripps Research Institute Molecular Screening Center
Only some compounds are listed: those with a hit (about 2.7% of all), similar ones and a draw of the others.
CHO parental Ca: ATP-evoked calcium signal inhibitors, parental CHO, primary screen, counter-screen for OX1R antagonist project, cell-based, fluorescence, Fluo-8 calcium dye. parental CHO-K1, ATP-induced calcium, Fluo-8 fluorescence. inhibition, % at 5.6 µM. 330,000 compounds, 0.63% hits. AID 463079, 2010;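 active = inhibition above that plate's mean sample inhibition plus 3 SD, cut at about 26% in these data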;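 also: 0% = ATP-challenged DMSO wells and 100% = DMSO wells without ATP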
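Test system: untransfected parental CHO cell line. Compound: one dose, 5.6 µM nominal. Detection: intracellular calcium via Fluo-8 no-wash fluorescent dye. Measure: % inhibition. Benchmarks: ATP-challenged DMSO wells low, unchallenged DMSO wells high.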
V1aR counter: agonists of human V1a receptor, primary screen, counter-screen for OXTR agonist project, fluorescence, CHO-V1R cells; activation, % at 3 µM; 320,000 compounds, 0.25% hits; Fluo-8 calcium fluorescence, agonist mode; 0% DMSO, 100% 3 nM vasopressin;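 active = activation above the mean activation of all tested compounds plus 3 SD, per screening run, cut at about 20% in these data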;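 also: signal is peak over basal fluorescence ratio across a 100 second FLIPR read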
OX1R antag-1: antagonists of human orexin 1 receptor (OX1R) | Orexin/Hypocretin receptor type 1 (Homo sapiens), O43613 | OX1R-expressing cells, FRET antagonist read-out | inhibition, % at 6.6 µM | 330,000 compounds, 1.8% hits | AID 485270, 2010; in the data active = inhibition mostly above about 38%, no sharp cut-off; inactive = mostly below about 40%;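 also: 0% = agonist challenge alone and 100% = reference antagonist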
OXTR agonist: human OXTR agonists, primary screen, fluorescence, CHO-OTR cells, Fluo-8 calcium; Oxytocin receptor (Homo sapiens), P30559; Fluo-8 calcium fluorescence; normalized: DMSO 0%, oxytocin 100%; activation, % at 3 µM; 320,000 compounds, 0.32% hits; AID 2435, 2010;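 active = activation above the mean of all tested compounds plus 3 SD, cutoff set per screening run, cut at about 20% in these data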;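 also: peak over basal fluorescence ratio from a 100 s FLIPR kinetic read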
Target sequence (P30559 whole entry, looked up): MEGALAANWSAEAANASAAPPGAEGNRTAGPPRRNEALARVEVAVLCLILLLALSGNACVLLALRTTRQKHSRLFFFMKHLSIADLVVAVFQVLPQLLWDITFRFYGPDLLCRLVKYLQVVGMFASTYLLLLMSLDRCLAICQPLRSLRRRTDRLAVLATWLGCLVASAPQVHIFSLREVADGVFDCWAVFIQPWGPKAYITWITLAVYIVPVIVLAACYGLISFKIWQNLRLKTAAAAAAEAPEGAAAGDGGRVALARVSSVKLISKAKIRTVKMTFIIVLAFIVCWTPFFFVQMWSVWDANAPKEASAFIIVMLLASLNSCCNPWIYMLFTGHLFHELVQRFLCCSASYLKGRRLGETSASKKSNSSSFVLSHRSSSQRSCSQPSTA
OXTR potentiate: human OXTR potentiators, primary screen, fluorescence, CHO-OTR cells, Fluo-8 calcium; Oxytocin receptor (Homo sapiens), P30559; Fluo-8 calcium fluorescence, potentiator mode; 0% = oxytocin EC15, 100% = EC100; activation, % at 3 µM; 320,000 compounds, 0.061% hits; AID 2445, 2010;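 active = activation above that plate's cutoff, the mean activation of tested compounds plus 3 SD, cut at about 6.6% in these data, passing the limit was not always enough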;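 also: 100% uses oxytocin at 75 nM as the full agonist control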
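Assay system: CHO cell line stably expressing human OTR. Reagent: EC15 oxytocin agonist. Dosing: single dose, 3.0 µM nominal final compound concentration. Timing: compound 6 min at room temperature before oxytocin, 100 s read. Signal: kinetic Fluo-8 calcium fluorescence. Controls: oxytocin EC15 low and EC100 high.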
OX1R antag-2: OX1R (HCRTR1) antagonists, primary screen, fluorescence, CHO/OX1R cells, Fluo-8 calcium, orexin A; Orexin/Hypocretin receptor type 1 (Homo sapiens), O43613; Fluo-8 calcium fluorescence; inhibition, % at 5 µM; 330,000 compounds, 0.43% hits; AID 434989, 2010;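 active = inhibition above its plate's threshold, mean inhibition of all tested compounds on the plate plus 3 SD, cut at about 37% in these data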;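 also: 0% = orexin A challenge wells and 100% = SB-334867-A antagonist wells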
Starred values were filed as active, the others as inactive.

SMILES	CHO parental Ca	V1aR counter	OX1R antag-1	OXTR agonist	OXTR potentiate	OX1R antag-2
C#CCOCCOCCOCCNc1nc(N2CCN(C(=O)CCCCCCCCCCNC(=O)Cn3cc(CCCCCN)nn3)CC2)nc(N2CCN(C(=O)CCCCCCCCCCNC(=O)[C@H](CO)n3cc(CCCCCN)nn3)CC2)n1	-18.0	25.7*	-14.3	24.9*	-15.1	-22.7
Cc1ccc(OCc2nnc(SCc3nc4ccccc4[nH]3)n2Cc2ccco2)cc1	32.4*	10.5	61.8	11.6	-21.6	36.3
COc1ccc(C(=O)Nc2ccc(Cl)c(S(=O)(=O)N3CCOCC3)c2)cc1	15.5	9.8	23.7	8.4	-10.3	43.0*
COC(=O)c1ccc(/C=C(\C#N)c2nc3ccccc3s2)cc1	49.1*	23.7*	7.9	30.3*	-9.1	56.4*
O=C(NC1CCCC1)c1ccc([N+](=O)[O-])s1	3.7	-0.7	61.1*	-1.1	-13.5	-33.1
N=C1/C(=C\c2coc3ccccc3c2=O)C(=O)N=C2SC=CN12	29.7*	84.5*	12.3	115.8*	-9.8	27.1
O=C1C(=O)N(CCN2CCOCC2)C(c2ccccn2)/C1=C(/O)c1ccc(F)cc1 (configuration not stated)	-4.3	-0.3	42.9*	0.3	-3.0	-5.7
Cc1ccc(S(=O)(=O)N2CCCN(c3nc4cc(C)ccc4cc3C#N)CC2)cc1	-21.2	1.0	48.3*	0.8	-2.1	37.7
O=C(N/N=C/c1cc(Cl)cc([N+](=O)[O-])c1O)c1ccc2c(c1)OCO2	-9.7	-0.6	56.4*	-2.0	-3.8	-4.7
O=C(COc1ccc(Cl)cc1Cl)N(C1CCCCC1)C1CCS(=O)(=O)C1 (configuration not stated)	-16.4	0.6	-2.3	0.3	-4.8	-24.9
O=C(COC(=O)c1cccc(S(=O)(=O)N2CCOCC2)c1)NCCc1ccccc1	-8.9	0.2	17.6	-0.6	-1.7	-24.0
COc1ccc(-c2cc(C)no2)cc1S(=O)(=O)NCc1ccc(OC(C)C)cc1	-6.9	0.6	22.5	0.2	-12.9	-3.6
CC[n+]1c(/C=C/c2cc([N+](=O)[O-])ccc2O)ccc2ccccc21	-11.2	-0.5	30.4	-0.4	-5.2	4.7
Cc1onc(-c2ccccc2)c1C(=O)NC(=S)NNC(=O)c1ccncc1	-7.4	1.1	10.2	-1.9	-5.0	8.4
O=C(NN=Cc1ccc(F)cc1)c1ccccc1NS(=O)(=O)c1cccs1	-5.8	8.9	24.8*	11.7	-6.7	-6.3
Cc1cc(C)n2nc(Nc3ccccc3)cc2n1	-19.7	-0.7	48.7*	-0.8	-0.5	-1.6
Clc1ccc(CON/C=N/c2ncnc3sccc23)c(Cl)c1	23.3	2.7	45.4*	4.5	-7.5	-9.3
COc1ccc(OC)c(C=NNC(=O)c2ccc(NS(=O)(=O)c3cccs3)cc2)c1	-5.8	0.0	17.5	0.9	-0.4	1.4
Cc1ccc(S(=O)(=O)CCC(=O)OCC(=O)Nc2cc(F)ccc2C)cc1	-27.4	-0.6	15.2	-0.4	3.0	-15.7
CN1/C(=C\C(=O)c2cncc(Br)c2)C(C)(C)c2ccccc21	38.6*	1.5	19.0	-2.2	-5.7	37.2
Fc1cccc2sc(Nc3nnc(-c4ccco4)o3)nc12	41.2*	2.3	43.6	0.0	-16.5	29.4
COc1ccc(N2CCN(CCCNC(=O)C(=O)c3c[nH]c4ccccc34)CC2)cc1	-17.8	2.8	32.0	1.6	-5.8	-24.6
FC(F)(F)c1nc(N2CCCC2)ncc1-c1nnnn1-c1ccc(Cl)cc1	47.3*	0.1	50.1	-2.2	-13.4	60.5*
CCCCn1c(N)c(N(CC(C)C)C(=O)c2ccc(-c3ccc(Cl)cc3)o2)c(=O)[nH]c1=O	-8.7	-1.9	3.0	-2.8	-6.3	-43.2
COc1ccc(CCn2c(-c3ccccc3)nc3c(c(=O)c4ccccc4n3C)c2=O)cc1	-16.1	-0.2	11.2	-0.5	1.7	-22.9
